# Results taken from ChEMBL document CHEMBL1127075, “Structural modification of 5-aryl-2,3-dihydroimidazo[2,1-a]isoquinoline platelet activating factor receptor antagonists” (J Med Chem, 1993).
# Experiments:
# [1] = target: Platelet-activating factor receptor (Homo sapiens, UniProt P25105); assay: In vitro PAF antagonistic activity by determining [3H]PAF binding to the PAF-receptor of human platelets
# How it was run: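 Human platelets incubated with [3H]PAF; free ligand removed by centrifugation, bound radioactivity counted 1 min by liquid scintillation. Specific binding = total minus nonspecific binding (0.37 mM unlabeled PAF).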
# Cavia porcellus [2] = assay: In vivo PAF induced bronchoconstriction tested in guinea pig at 20 mg/kg dose; assay type: functional
# How it was run: (§1)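 Anesthetized guinea pigs given compound po in H2O at 20 mg/kg, 2 h before iv PAF (0.05 mg/kg); percent inhibition of bronchoconstriction (Konzett-Rosler) or hemoconcentration, three to five animals.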
# Cavia porcellus [3] = assay: In vivo PAF induced hemoconcentration tested in guinea pig at 20 mg/kg dose; assay type: functional; how it was run: as §1
# Cavia porcellus [4] = assay: In vivo PAF induced hemoconcentration tested in guinea pig; assay type: functional
# How it was run: (§2)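 Anesthetized guinea pigs, compound given po in H2O 2 h before iv PAF challenge (0.05 mg/kg); bronchoconstriction (Konzett-Rosler) and hemoconcentration measured. ED50 from dose-response curves, at least five doses, four to seven animals per dose.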
# Cavia porcellus [5] = assay: In vivo PAF induced bronchoconstriction tested in guinea pig; assay type: functional; how it was run: as §2
# Chain of Platelet-activating factor receptor (P25105 whole entry): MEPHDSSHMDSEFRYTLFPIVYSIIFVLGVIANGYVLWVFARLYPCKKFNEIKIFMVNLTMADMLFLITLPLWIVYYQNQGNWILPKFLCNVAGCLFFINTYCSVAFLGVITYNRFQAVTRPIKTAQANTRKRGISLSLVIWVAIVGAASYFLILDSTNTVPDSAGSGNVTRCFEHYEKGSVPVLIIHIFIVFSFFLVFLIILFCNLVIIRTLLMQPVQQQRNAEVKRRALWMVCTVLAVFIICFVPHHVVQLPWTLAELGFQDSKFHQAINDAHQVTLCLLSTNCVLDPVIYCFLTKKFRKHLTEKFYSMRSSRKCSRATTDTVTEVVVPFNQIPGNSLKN
Structure (SMILES),IC50 [1] [µM],inhibition in vivo at 20 mg/kg (Cavia porcellus [2]) [%],inhibition in vivo at 20 mg/kg (Cavia porcellus [3]) [%],ED50 (Cavia porcellus [4]) [mg/kg],ED50 (Cavia porcellus [5]) [mg/kg]
COc1cc(CCc2ccc(C3=Cc4ccccc4C4=NCC(C)(C)CN34)cc2)cc(OC)c1OC,0.5,17,23,–,–
COc1cc(CCc2ccc(C3=Cc4ccccc4C4=NC(C)(C)CN34)cc2)cc(OC)c1OC,0.06,24,17.9,–,–
COc1cc(CCc2ccc(-c3cc4ccccc4c4nnc(C)n34)cc2)cc(OC)c1OC,9.5,–,–,–,–
COc1cc(CCc2ccc(C3=Cc4ccccc4C4=NCCCN34)cc2)cc(OC)c1OC,0.04,–,–,3,4.7
COc1cc(CCc2ccc(C3=Cc4ccccc4C4=NCCN34)cc2)cc(OC)c1OC,–,–,–,5,4.2
COc1cc(CCc2ccc(-c3cc4ccccc4c4nc(C)cn34)cc2)cc(OC)c1OC,35,–,–,–,–
COc1cc(CCc2ccc(C3=Cc4oc(C)cc4C4=NCCN34)cc2)cc(OC)c1OC,0.05,–,–,10,> 10
COc1cc(CCc2ccc(C3=Cc4ccccc4C4=NC(C)CN34)cc2)cc(OC)c1OC (stereo unspecified),0.22,–,–,10,16
COc1cc(CCc2ccc(C3=Nc4ccccc4C4=NCCN34)cc2)cc(OC)c1OC,1.14,–,–,31.9,31.4
COc1cc(CCc2ccc(-c3cc4ccccc4c4nccn34)cc2)cc(OC)c1OC,89,–,–,–,–
COc1cc(CCc2ccc(C3=Cc4ccsc4C4=NCCN34)cc2)cc(OC)c1OC,0.01,–,–,1.1,0.8
